Assay results taken from ChEMBL document CHEMBL5131562, “1,3-Dioxane-Linked Novel Bacterial Topoisomerase Inhibitors: Expanding Structural Diversity and the Antibacterial Spectrum” (ACS Med Chem Lett, 2022).
Values after ≈ are worked out from the molar mass of the structure shown.

Key:
[1] = target: Voltage-gated inwardly rectifying potassium channel KCNH2 (Homo sapiens, UniProt Q12809); assay: Inhibition of hERG cardiac ion channel; assay type: toxicity
Method in brief: (§1)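 hERG channel inhibition was run by a contract lab. […] Determinations were made in duplicate or triplicate (n = 2 or 3).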

Staphylococcus aureus [2] = assay: Antibacterial activity against cystic fibrosis isolate Staphylococcus aureus by CLSI method; assay type: functional
Staphylococcus aureus [3] = assay: Antibacterial activity against Staphylococcus aureus ATCC 29213 by CLSI method; assay type: functional
Staphylococcus aureus [4] = assay: Antibacterial activity against methicillin-resistant Staphylococcus aureus USA300 by CLSI method; assay type: functional
Staphylococcus aureus [5] = assay: Antibacterial activity against Staphylococcus aureus 3527 by CLSI method; assay type: functional
Staphylococcus aureus [6] = assay: Antibacterial activity against Staphylococcus aureus harbouring GyrA D83N mutant by CLSI method; assay type: functional
DNA gyrase = DNA gyrase (Staphylococcus aureus, UniProt P0A0K8+P20831); assay: Inhibition of Staphylococcus aureus DNA gyrase supercoiling activity incubated for 25 min by ethidium bromide/bromophenol blue staining based agarose gel electrophoresis analysis; assay type: protein-complex assay
Topoisomerase IV = Topoisomerase IV (Staphylococcus aureus, UniProt P0C1S7+P0C1U9); assay: Inhibition of Staphylococcus aureus DNA topoisomerase 4 decatenation activity using kDNA as substrate incubated for 10 to 20 min by ethidium bromide/bromophenol blue staining based agarose gel electrophoresis analysis; assay type: protein-complex assay
Staphylococcus aureus [7] = assay: Selectivity ratio of IC50 for inhibition of Staphylococcus aureus DNA topoisomerase 4 decatenation activity to IC50 for inhibition of Staphylococcus aureus DNA gyrase supercoiling activity
Neisseria gonorrhoeae [8] = assay: Antimicrobial activity against Neisseria gonorrhoeae G strain harbouring type 2 topoisomerase GyrA S91F and ParE G410V mutant incubated for 20 to 24 hrs by CLSI protocol based broth microdilution method; assay type: functional; conditions: time 20-24 hrs
Neisseria gonorrhoeae [9] = assay: Antimicrobial activity against wild type Neisseria gonorrhoeae ATCC 49226 incubated for 20 to 24 hrs by CLSI protocol based broth microdilution method; assay type: functional; conditions: time 20-24 hrs
Neisseria gonorrhoeae [10] = assay: Antimicrobial activity against wild type Neisseria gonorrhoeae F strain incubated for 20 to 24 hrs by CLSI protocol based broth microdilution method; assay type: functional; conditions: time 20-24 hrs
Neisseria gonorrhoeae [11] = assay: Antimicrobial activity against Neisseria gonorrhoeae K strain harbouring type 2 topoisomerase GyrA S91F, D95N and ParC S87R, S88P mutant incubated for 20 to 24 hrs by CLSI protocol based broth microdilution method; assay type: functional; conditions: time 20-24 hrs
Neisseria gonorrhoeae [12] = assay: Antimicrobial activity against wild type Neisseria gonorrhoeae O strain incubated for 20 to 24 hrs by CLSI protocol based broth microdilution method; assay type: functional; conditions: time 20-24 hrs
Neisseria gonorrhoeae [13] = assay: Antimicrobial activity against wild type Neisseria gonorrhoeae P strain incubated for 20 to 24 hrs by CLSI protocol based broth microdilution method; assay type: functional; conditions: time 20-24 hrs
Neisseria gonorrhoeae [14] = assay: Antimicrobial activity against wild type Neisseria gonorrhoeae V strain harbouring type 2 topoisomerase GyrA S91F, D95G and ParC S87R mutant incubated for 20 to 24 hrs by CLSI protocol based broth microdilution method; assay type: functional; conditions: time 20-24 hrs
Neisseria gonorrhoeae [15] = assay: Antimicrobial activity against wild type Neisseria gonorrhoeae Y strain harbouring type 2 topoisomerase GyrA S91F, D95G and ParC S87R mutant incubated for 20 to 24 hrs by CLSI protocol based broth microdilution method; assay type: functional; conditions: time 20-24 hrs
[16] = Metabolic stability in mouse liver microsomes assessed as half life; assay type: ADME, Microsome
hERG (KCNH2) = hERG (KCNH2) (Homo sapiens, UniProt Q12809); assay: Inhibition of hERG cardiac ion channel at 200 uM relative to control; assay type: toxicity; method in brief: as §1
[17] = Cytotoxicity activity against human K562 cells assessed as inhibition of cellular growth; assay type: toxicity, cell-based
Method in brief: (§2)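 Human K562 leukemia cells were tested alongside K/VP.5, an etoposide-resistant clonal subline derived from them that has reduced levels of human topoisomerase IIα. Cell growth inhibition was expressed as an IC50.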

[18] = Cytotoxicity activity against human K/VP.5 cells assessed as inhibition of cellular growth; assay type: toxicity, cell-based; method in brief: as §2
Neisseria gonorrhoeae [19] = assay: Antimicrobial activity against wild type Neisseria gonorrhoeae ATCC 49226 incubated for 20 hrs by agar dilution method; assay type: functional
Neisseria gonorrhoeae [20] = assay: Antimicrobial activity against Neisseria gonorrhoeae G strain harbouring type 2 topoisomerase GyrA S91F and ParE G410V mutant incubated for 20 hrs by agar dilution method; assay type: functional
Neisseria gonorrhoeae [21] = assay: Antimicrobial activity against Neisseria gonorrhoeae M strain harbouring type 2 topoisomerase GyrA S91F,D95G mutant incubated for 20 hrs by agar dilution method; assay type: functional
Neisseria gonorrhoeae [22] = assay: Antimicrobial activity against Neisseria gonorrhoeae L strain harbouring type 2 topoisomerase GyrA S91F,D95N and ParC D86N,S88P mutant incubated for 20 hrs by agar dilution method; assay type: functional
[23] = Inhibition of Neisseria gonorrhoeae DNA gyrase supercoiling activity incubated for 25 min by ethidium bromide/bromophenol blue staining based agarose gel electrophoresis analysis
Method in brief: (§3)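 The N. gonorrhoeae enzymes were assayed separately: supercoiling by DNA gyrase, and decatenation of kDNA by topoisomerase IV. Concentration–response data were collected over at least three independent experiments and summarized with standard deviation, and IC50 values were derived.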

[24] = Inhibition of Neisseria gonorrhoeae DNA topoisomerase 4 decatenation activity using kDNA as substrate incubated for 10 to 20 min by ethidium bromide/bromophenol blue staining based agarose gel electrophoresis analysis; method in brief: as §3

Row | Compound | IC50 [1] [µM] | MIC (Staphylococcus aureus [2]) [µg/mL] | MIC (Staphylococcus aureus [3]) [µg/mL] | MIC (Staphylococcus aureus [4]) [µg/mL] | MIC (Staphylococcus aureus [5]) [µg/mL] | MIC (Staphylococcus aureus [6]) [µg/mL] | IC50 (DNA gyrase) [µM] | IC50 (Topoisomerase IV) [µM] | Ratio IC50 (Staphylococcus aureus [7]) | MIC (Neisseria gonorrhoeae [8]) [µg/mL] | MIC (Neisseria gonorrhoeae [9]) [µg/mL] | MIC (Neisseria gonorrhoeae [10]) [µg/mL] | MIC (Neisseria gonorrhoeae [11]) [µg/mL] | MIC (Neisseria gonorrhoeae [12]) [µg/mL] | MIC (Neisseria gonorrhoeae [13]) [µg/mL] | MIC (Neisseria gonorrhoeae [14]) [µg/mL] | MIC (Neisseria gonorrhoeae [15]) [µg/mL] | half-life [16] [h] | IC50 [17] [µM] | IC50 [18] [µM] | other results
1 | O=c1ccc2ccc(F)c3c2n1CC3C[C@H]1OC[C@H](NCc2cc3c(nn2)OCCO3)CO1 (some centres not stated) | > 200 | 1 (≈ 2.2 µM) | 2 (≈ 4.4 µM) | 4 (≈ 8.8 µM) | 4 (≈ 8.8 µM) | > 8 | 3.5 | 9.7 | 2.8 | > 32 | 32 (≈ 70.4 µM) | 16 (≈ 35.2 µM) | > 32 | 32 (≈ 70.4 µM) | 32 (≈ 70.4 µM) | 32 (≈ 70.4 µM) | 32 (≈ 70.4 µM) | 1.7 | 156 | 171 | inhibition at 200 µM (hERG (KCNH2)): 21%
2 | COc1ccc2ncc(F)c(C[C@H](O)[C@H]3OC[C@H](NC(=O)c4ccc5c(n4)NC(=O)CS5)CO3)c2n1 | > 100 | ≤ 0.06 | 0.06 (≈ 0.116 µM) | ≤ 0.06 | ≤ 0.06 | 0.25 (≈ 0.485 µM) | 0.15 | 0.42 | 2.8 | 0.12 (≈ 0.233 µM) | ≤ 0.015 | ≤ 0.015 | ≤ 0.015 | ≤ 0.015 | ≤ 0.015 | ≤ 0.015 | ≤ 0.015 | 0.0903 | 7.5 | > 100 | MIC (Neisseria gonorrhoeae [19]): 0.12 µg/mL (≈ 0.233 µM); MIC (Neisseria gonorrhoeae [20]): 0.25 µg/mL (≈ 0.485 µM); MIC (Neisseria gonorrhoeae [21]): 0.12 µg/mL (≈ 0.233 µM); MIC (Neisseria gonorrhoeae [22]): 0.5 µg/mL (≈ 0.97 µM); IC50 [23]: 0.64 µM; IC50 [24]: 27 µM
3 | O=c1ccc2ncc(F)c3c2n1CC3C[C@H]1OC[C@H](NCc2cc3c(nn2)OCCS3)CO1 (some centres not stated) | > 200 | 2 (≈ 4.24 µM) | 2 (≈ 4.24 µM) | 4 (≈ 8.48 µM) | 4 (≈ 8.48 µM) | > 8 | 1.8 | 10 | 5.6 | > 32 | 32 (≈ 67.9 µM) | 8 (≈ 17 µM) | 32 (≈ 67.9 µM) | 32 (≈ 67.9 µM) | 32 (≈ 67.9 µM) | 4 (≈ 8.48 µM) | 8 (≈ 17 µM) | 1.88 | 98 | 197 | inhibition at 200 µM (hERG (KCNH2)): 23%
4 | COc1ccc2ncc(F)c(C[C@H](O)[C@H]3OC[C@H](NCc4ccc5c(n4)NC(=O)CS5)CO3)c2n1 | – | – | – | – | – | – | – | – | – | ≤ 0.03 | ≤ 0.03 | ≤ 0.03 | ≤ 0.03 | ≤ 0.03 | ≤ 0.03 | ≤ 0.03 | ≤ 0.03 | – | – | – | MIC (Neisseria gonorrhoeae [19]): 0.25 µg/mL (≈ 0.498 µM); MIC (Neisseria gonorrhoeae [20]): 1 µg/mL (≈ 1.99 µM); MIC (Neisseria gonorrhoeae [21]): 0.5 µg/mL (≈ 0.997 µM); MIC (Neisseria gonorrhoeae [22]): 1 µg/mL (≈ 1.99 µM); IC50 [23]: 0.39 µM; IC50 [24]: 3.6 µM
